Results reported in ChEMBL document CHEMBL4251558, “Synthesis and preliminary antiproliferative activity of new pteridin-7(8H)-one derivatives” (Eur J Med Chem, 2018).

Tested on: ECa-109 cell line
Assay: Antiproliferative activity against human EC109 cells assessed as decrease in cell viability after 48 hrs by MTT assay
Format: functional, cell-based
Conditions: ECa-109, 48 h
Summary of the method: (§1)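 Cells in exponential growth seeded at 3000 per well and allowed 24 h. Medium then replaced with fresh medium holding a range of compound concentrations, followed by 48 h incubation. Viability read by MTT at 570 nm. IC50 is the concentration giving 50% inhibition of proliferation, reported as mean ± SD of three independent experiments.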

For CCCSc1nc(N2CCN(C)CC2)c2ncc(=O)n(CC(C)C)c2n1, which IC50 is on record?
Its IC50 is 37.5 µM.

With CCCSc1nc(N2CCN(Cc3ccccc3)CC2)c2ncc(=O)n(Cc3ccccc3)c2n1 as the compound, how does the IC50 read?
Its IC50 is greater than 64 µM.

With Cc1nc(N2CCN(C)CC2)c2ncc(=O)n(Cc3ccccc3)c2n1 as the compound, how does the IC50 read?
Its IC50 is 39 µM.

With CCCSc1nc(N2CCSCC2)c2ncc(=O)n(Cc3ccccc3)c2n1 as the compound, how does the IC50 read?
The IC50 was greater than 64 µM.

For CN1CCN(c2ncnc3c2ncc(=O)n3Cc2ccccc2)CC1, which IC50 is on record?
Its IC50 is 41.7 µM.

Tested on: MKN-45
Assay: Antiproliferative activity against human MKN45 cells assessed as decrease in cell viability after 48 hrs by MTT assay
Format: functional, cell-based
Conditions: MKN-45, 48 h
Summary of the method: as §1

How did the IC50 turn out when CCCSc1nc(N2CCN(C)CC2)c2ncc(=O)n(CC(C)C)c2n1 was run?
Its IC50 is 16.8 µM.

With CCCSc1nc(N2CCN(Cc3ccccc3)CC2)c2ncc(=O)n(Cc3ccccc3)c2n1 as the compound, how does the IC50 read?
The IC50 was 15.4 µM.

With Cc1nc(N2CCN(C)CC2)c2ncc(=O)n(Cc3ccccc3)c2n1 as the compound, how does the IC50 read?
The IC50 was greater than 64 µM.

Which IC50 does the source give for CCCSc1nc(N2CCSCC2)c2ncc(=O)n(Cc3ccccc3)c2n1 here?
Its IC50 is greater than 64 µM.

Which IC50 does the source give for CN1CCN(c2ncnc3c2ncc(=O)n3Cc2ccccc2)CC1 here?
Its IC50 is greater than 64 µM.

Tested on: MGC-803
Assay: Antiproliferative activity against human MGC803 cells assessed as decrease in cell viability after 48 hrs by MTT assay
Format: functional, cell-based
Conditions: MGC-803, 48 h
Summary of the method: as §1

CCCSc1nc(N2CCN(C)CC2)c2ncc(=O)n(CC(C)C)c2n1 was tested. Which IC50 did it give?
Its IC50 is 17.2 µM.

Which IC50 does the source give for CCCSc1nc(N2CCN(Cc3ccccc3)CC2)c2ncc(=O)n(Cc3ccccc3)c2n1 here?
The IC50 was 18.7 µM.

Cc1nc(N2CCN(C)CC2)c2ncc(=O)n(Cc3ccccc3)c2n1 was tested. Which IC50 did it give?
Its IC50 is greater than 64 µM.

CCCSc1nc(N2CCSCC2)c2ncc(=O)n(Cc3ccccc3)c2n1 was tested. Which IC50 did it give?
Its IC50 is 34.7 µM.

CN1CCN(c2ncnc3c2ncc(=O)n3Cc2ccccc2)CC1 was tested. Which IC50 did it give?
The IC50 was greater than 64 µM.

Tested on: NCI-H1650
Assay: Antiproliferative activity against human NCI-H1650 cells assessed as decrease in cell viability after 48 hrs by MTT assay
Format: functional, cell-based
Conditions: NCI-H1650, 48 h
Summary of the method: as §1

CCCSc1nc(N2CCN(C)CC2)c2ncc(=O)n(CC(C)C)c2n1 was tested. Which IC50 did it give?
The IC50 was 45.4 µM.

For CCCSc1nc(N2CCN(Cc3ccccc3)CC2)c2ncc(=O)n(Cc3ccccc3)c2n1, which IC50 is on record?
Its IC50 is greater than 64 µM.

How did the IC50 turn out when Cc1nc(N2CCN(C)CC2)c2ncc(=O)n(Cc3ccccc3)c2n1 was run?
The IC50 was greater than 64 µM.

Which IC50 does the source give for CCCSc1nc(N2CCSCC2)c2ncc(=O)n(Cc3ccccc3)c2n1 here?
Its IC50 is 54.8 µM.

With CN1CCN(c2ncnc3c2ncc(=O)n3Cc2ccccc2)CC1 as the compound, how does the IC50 read?
The IC50 was greater than 64 µM.
